MT stabilizer: stabilizes microtubules in HeLa cells; HeLa tubulin immunostaining HCS, 24 h; share of cells brighter than vehicle mean+2SD; % tubulin-high responders, % at 10 µM; 200,000 compounds, 0.83% hits;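 active means plate Z-score above 3 for both tubulin-high and condensed-nucleus cell shares, with cell loss under 80%, at 10 µM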;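 further: anti alpha tubulin signal scored within the nucleus-defined area of each cell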
b-catenin transl: beta-catenin nuclear translocation modulation. HeLa beta-catenin nuclear translocation, immunofluorescence imaging. nuclear translocation activity, % at 5 µM. 190,000 compounds, 0.3% hits;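 active means nuclear translocation activity above 50% at 5 µM, with a well cell count of 50 or more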;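 further: per-cell ratio of nuclear to cytoplasmic median beta-catenin stain intensity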
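test system = HeLa cells, endogenous beta-catenin | dosing = single 5 µM dose plus 0.02–20 µM confirmation series | times = compound treatment 24 h, 37°C, 5% CO2 | technique = beta-catenin immunofluorescence imaging with DAPI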
Ba/F3 V617F tox: loss of viability in JAK2V617F-driven Ba/F3 cells | Ba/F3 EpoR-JAK2V617F viability, ATP luminescence | inhibition, % at 5.6 µM | 220,000 compounds, 1.1% hits | AID 1446;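 active means inhibition above the campaign mean plus 3 SD over all tested compounds, cut at about 24% in these data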;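 further: cytokine-independent growth of Ba/F3 cells driven by EpoR plus mutant JAK2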
IEC-6 cytotox: kills IEC-6 intestinal cells in KLF5 counter-screen | inhibition, % at 5 µM | 290,000 compounds, 0.78% hits | IEC-6 cytotoxicity, luminescence viability; in the data active means inhibition above about 22%
BaF3 parental: counter-screen for JAK2V617F inhibitors: parental Ba/F3 viability inhibitors; 220,000 compounds, 1.1% hits; AID 1486; CellTiter-Glo ATP luminescence; inhibition, % at 5.6 µM;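 active means inhibition above a per-campaign cutoff, the mean inhibition of all tested compounds plus 3 SD, cut at about 27% in these data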
KLF5 inh: suppresses KLF5 promoter-driven expression; 290,000 compounds, 0.23% hits; inhibition, % at 5 µM; AID 1700; DLD-1 KLF5 promoter-luciferase reporter, luminescence;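 active means inhibition above a per-plate limit of that plate's mean compound inhibition plus 3 SD, cut at about 60% in these data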;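 further: higher means less KLF5 promoter-driven luciferase light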
Hits are given with their value; 0 = inactive; - = no result shown. This is a sample that favours compounds with a hit; in the whole collection about 2.1% have one here.

SMILES | MT stabilizer | b-catenin transl | Ba/F3 V617F tox | IEC-6 cytotox | BaF3 parental | KLF5 inh
C=CCOC(=O)c1[nH]c2c(c1C)C(=O)CC(c1cc(OC)c(OC)c(OC)c1)C2 (configuration not stated) | 0 | 0 | 41 | 0 | 44 | 0
COc1ccc(Nc2oc(-c3ccc(Cl)cc3)nc2C#N)cc1 | 39.4 | 63.3 | 0 | 0 | 0 | 0
CC(=O)N1c2ccccc2C(=O)C1N(C)c1ccc(C)cc1 (configuration not stated) | - | - | - | 0 | - | 0
CSc1ccc(NC(=O)N2CC=C(n3c(=O)[nH]c4ccccc43)CC2)cc1 | 31.2 | 0 | 0 | 0 | 0 | 0
Cc1cc(N2CCN(Cc3cn(C)nc3-c3cccc(Cl)c3)CC2)cc(C)n1 | 0 | 72.6 | 0 | 0 | 0 | 0
CC(C)(C)Nc1nc2nonc2nc1NC(C)(C)C | 0 | 0 | 34.6 | 0 | 33.5 | 0
Cc1csc(NC(=O)c2cc(-c3ccccc3)nc3ccccc23)n1 | 0 | 0 | 0 | 0 | 0 | 0
CC(C)(Cc1ccc(O)cc1)NC(=O)SCc1ccccc1 | - | - | - | 0 | - | 0
CCOC(=O)c1c(NC(=O)CSc2ncccn2)sc2c1CCN(Cc1ccccc1)C2 | 0 | 0 | 0 | 0 | 39.4 | 0
CCSc1ncc(Cl)c(C(=O)Nc2ccc(S(N)(=O)=O)cc2)n1 | - | - | - | 0 | - | 0
CC1=C(C(=O)OCC(C)C)C23C(=O)c4ccccc4C2(O1)OC(N)=C3C#N (configuration not stated) | 0 | 0 | 0 | 0 | 0 | 0
CCn1nnnc1SCC(=O)N1CCCc2ccccc21 | 0 | 0 | 0 | 0 | 0 | 0
Cc1ccc(NC(=O)C2CCCO2)cc1[N+](=O)[O-] (configuration not stated) | 0 | 0 | 0 | 0 | 0 | 0
CCCCn1c(CN(C)Cc2ccccc2)nc2c1c(=O)n(C)c(=O)n2C | 0 | 0 | 0 | 0 | 28.8 | 0
Cc1ccc(CCNC(=O)c2cccc(NC3=NC4CS(=O)(=O)CC4S3)c2)cc1 (configuration not stated) | - | - | - | 0 | - | 0
CCCCCCCCCCn1c2c(c(=N)c3c1CCC3)CCC2 | 0 | 0 | 98.6 | 56.1 | 96.1 | 0
C(C#CCCCCCCCCC[n+]1ccccc1)#CCCCCCCCCC[n+]1ccccc1 | - | - | - | 51 | - | 0
Fc1ccc(NC(=S)Nc2ccc(Br)cc2)cc1 | 0 | 0 | 0 | 0 | 0 | 0
CSc1nc2ccccc2cc1/C=C(\C#N)c1cccc(Cl)c1 | 34.3 | 0 | 0 | 0 | 0 | 0
O=C(c1ccc2nc[nH]c2c1)N1CCN(c2ncc(C(F)(F)F)cc2Cl)CC1 | - | - | - | 0 | - | 0
Cc1cc(NC(=O)CSc2nnc(C3CC3)n2N)c([N+](=O)[O-])cc1C | 0 | 0 | 0 | 0 | 81 | 0
O=C(COC(=O)c1ccc(NS(=O)(=O)c2cccs2)cc1O)NCc1ccccc1 | 23.5 | 76.3 | 0 | 0 | 0 | 0
Cc1ccc(C)c(S(=O)(=O)NC(CCC(N)=O)C(=O)O)c1 (configuration not stated) | 0 | 0 | 0 | 0 | 0 | 0
CCc1nc(N2CCCCC2)c2oc3ccccc3c2n1 | 0 | 0 | 0 | 0 | 0 | 0
c1ccc(-c2cn(-c3ccccc3)c3[n+]2CCCS3)cc1 | - | 0 | 68 | 0 | 63 | 0
SMILES | MT stabilizer | b-catenin transl | Ba/F3 V617F tox | IEC-6 cytotox | BaF3 parental | KLF5 inh
CN(C)CCCN(Cc1cc2cc3c(cc2[nH]c1=O)OCO3)C(=S)Nc1cccc(Cl)c1 | - | 0 | 36 | 0 | 46 | 0
COc1ccccc1CNC(=O)c1nccnc1CO | - | - | - | 0 | - | 0
Cc1ccc(-n2ncc3c(NCCCN4CCCC4=O)ncnc32)c(C)c1 | 0 | 0 | 0 | 0 | 47 | 0
COc1ccc(NC(=O)C2Cc3cccc(OC)c3O/C2=N\O)cc1 (configuration not stated) | - | - | - | 0 | - | 0
CCOC(=O)c1cccc(NC(=O)COC)c1 | 0 | - | 0 | 0 | 0 | 0
Cc1ccc(NC(=O)C2C3C=CC(O3)C2C(=O)O)c(C)c1 (configuration not stated) | - | - | - | 0 | - | 0
c1csc(C2Nc3cccc4cccc(c34)N2)c1 | 0 | 0 | 0 | 0 | 33 | 0
Cc1ccc(NC(=S)N(CCCN2CCCC2)Cc2cccn2Cc2ccc(Cl)cc2)cc1Cl | 0 | 0 | 0 | 0 | 0 | 0
CCOC(=O)CC(NC(=O)Cn1nnc(-c2ccccc2Cl)n1)c1ccc(OC)cc1 (configuration not stated) | 0 | 0 | 0 | 0 | 0 | 0
Cc1nn2c(=O)cc(COC(=O)c3ccc(S(=O)(=O)N4CCCCC4)cc3)nc2s1 | 15.4 | - | 0 | 0 | 0 | 0
CCC(=O)N1CCN(c2ccc(NC(=O)COc3ccc(CC)cc3)cc2)CC1 | - | - | - | 0 | - | 0

From PubChem BioAssay
